Shown are actives, neighbours in structure and some others; about 5.8% of the full set was active somewhere.
T cruzi growth-1: T. cruzi intracellular proliferation inhibitors, primary screen, cell-based, beta-gal Tulahuen parasites, NIH3T3 host, luminescence; T. cruzi beta-gal in NIH3T3, GalScreen luminescence, 90 h; inhibition, % at 8.34 µM; 77,000 compounds, 5.9% hits;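 active = mean inhibition above about 93%, with at least 55% of replicates each passing it, limit read from the data, passing the limit was not always enough; inconclusive = only one of those two conditions holds; inactive = neither condition holds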
IDH1 mut inh: inhibitors of IDH1 R132H reductase, primary screen, biochemical, plate reader, single point; inhibition, % at 10 µM; diaphorase/resazurin fluorescence, 60 min; Isocitrate dehydrogenase [NADP] cytoplasmic (Homo sapiens), O75874; 70,000 compounds, 0.18% hits; AID 624101, 2012; in the data active = inhibition above about 34%; inconclusive = no clear call, values can overlap the other calls; inactive = below about 11%
Target sequence (O75874 whole entry R132H): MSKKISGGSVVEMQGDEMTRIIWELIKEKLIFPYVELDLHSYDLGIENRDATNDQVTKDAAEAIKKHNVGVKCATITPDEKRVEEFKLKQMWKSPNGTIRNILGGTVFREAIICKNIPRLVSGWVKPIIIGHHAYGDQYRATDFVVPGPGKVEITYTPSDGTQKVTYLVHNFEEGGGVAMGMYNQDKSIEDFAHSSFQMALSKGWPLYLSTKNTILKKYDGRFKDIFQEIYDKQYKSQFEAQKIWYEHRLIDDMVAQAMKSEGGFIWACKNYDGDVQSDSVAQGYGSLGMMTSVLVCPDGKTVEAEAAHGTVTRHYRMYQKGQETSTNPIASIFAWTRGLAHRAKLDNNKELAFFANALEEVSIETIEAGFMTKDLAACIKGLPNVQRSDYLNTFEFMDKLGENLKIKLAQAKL
KDM4C inh: inhibitors of GASC-1 (KDM4C) histone demethylase, primary screen, biochemical, single concentration HTS; 96,000 compounds, 0.15% hits; GST-KDM4C 2-372, H3K9me3 peptide, LANCE TR-FRET; AID 720574, 2013; inhibition, % at 12.5 µM; Lysine-specific demethylase 4C (Homo sapiens), Q9H3R0;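 active = mean replicate inhibition above about 25%, with at least 55% of replicates also reaching it, limit read from the data, passing the limit was not always enough; inconclusive = only one of those two conditions met; inactive = neither condition met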
Target sequence (Q9H3R0 2-372 limits assumed): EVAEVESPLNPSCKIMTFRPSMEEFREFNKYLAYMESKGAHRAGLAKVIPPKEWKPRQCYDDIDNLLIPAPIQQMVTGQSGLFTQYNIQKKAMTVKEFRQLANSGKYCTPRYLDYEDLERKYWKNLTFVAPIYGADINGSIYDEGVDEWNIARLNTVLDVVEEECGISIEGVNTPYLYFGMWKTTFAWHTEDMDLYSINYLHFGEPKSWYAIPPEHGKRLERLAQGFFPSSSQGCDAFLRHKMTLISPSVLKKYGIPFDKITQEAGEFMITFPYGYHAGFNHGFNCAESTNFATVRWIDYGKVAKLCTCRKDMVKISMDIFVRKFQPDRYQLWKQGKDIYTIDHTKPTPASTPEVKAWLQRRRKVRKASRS
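material = GST-tagged GASC-1 (JMJD2C) catalytic fragment, aa 2-372 | amount = enzyme final amount 10 nM | medium = HEPES buffer, pH 7.5, plus ascorbate | also added = H3K9me3 peptide substrate, Fe(II), 2-oxoglutarate | dosing = single dose | times = 30 min demethylation and 1 h detection at room temperature | detection = LANCE TR-FRET | read-out basis = Fall in 671/618 emission ratio as inhibition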
Pf Dd2 inh: P. falciparum Dd2 growth inhibitors, primary screen, SYBR Green fluorescence, single dose replicates; 72 h; active compounds read low; activity change, % at 10 µM; 94,000 compounds, 2.3% hits; AID 1159554, 2015; in the data active = activity change below about -80%; inconclusive = no clear call, values can overlap the other calls
T cruzi growth-2: T. cruzi intracellular proliferation inhibitors, confirmation, cell-based, NIH3T3 host, beta-gal parasite, luminescence, cherry-pick. shares compounds with T cruzi growth-1. T. cruzi beta-gal in NIH3T3, GalScreen luminescence, 90 h. inhibition, % at 8.35 µM. 5,600 compounds, 72% hits;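 active = mean replicate inhibition above about 95% and at least 55% of replicates individually reaching it, limit read from the data; inconclusive = only one of the two criteria is met; inactive = neither criterion is met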
T cruzi growth-3: inhibitors of intracellular T. cruzi replication, confirmation, NIH3T3 host cells, beta-gal parasites, cherry-pick, set 2. inhibition, % at 2.09 µM. shares compounds with T cruzi growth-1. 5,600 compounds, 21% hits. AID 651740, 2012. T. cruzi beta-gal in NIH3T3, GalScreen luminescence, 90 h;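 active = mean inhibition above about 95%, with at least 55% of replicates also reaching it, limit read from the data; inconclusive = meets just one of the two conditions; inactive = meets neither condition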
NIH3T3 tox: cytotoxicity in mouse NIH/3T3 fibroblasts, confirmation, cytotoxicity control for T. cruzi proliferation inhibitor project, cell-based, cherry-pick, single point. AID 651742, 2012. NIH/3T3 viability, CellTiter-Glo ATP luminescence, 90 h. 5,600 compounds, 14% hits. shares compounds with T cruzi growth-1. cytotoxicity (signal decrease), % at 8.35 µM;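 active = mean signal decrease across replicates above about 35% based on untreated-well scatter, with enough replicates individually passing, limit read from the data; inconclusive = no rule stated though some were filed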
3T3 cytotox 2: NIH/3T3 fibroblast cytotoxicity, confirmation, cytotoxicity control, cell-based, cherry-pick, single point, set 2 | shares compounds with T cruzi growth-1 | AID 651744, 2012 | 5,600 compounds, 56% hits | inhibition, % at 24.9 µM | NIH/3T3 viability, CellTiter-Glo ATP luminescence, 90 h;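 active = mean loss of cell viability signal at or above a set limit, and enough replicates individually reaching it; inconclusive = meets only the mean limit or only the replicate share; inactive = meets neither condition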
Large screens that a line does not name were inactive (follow-up assays come after a bar, where shown).

Cc1cccc(-c2ccc(C3[C@@H]4CN(Cc5ccccc5F)C[C@H]3N4)cc2)c1 (some centres not stated)	none (no result: T cruzi growth-1, IDH1 mut inh)
C[C@@H]1CCCCO[C@H](CN(C)C(=O)Nc2ccccc2)[C@@H](C)CN([C@H](C)CO)C(=O)c2cc(NS(=O)(=O)c3ccc(Cl)cc3)ccc2O1	none
COc1ccc(CN(C)C[C@H]2Oc3ccc(NS(=O)(=O)c4ccc(OC)cc4)cc3CC(=O)N([C@H](C)CO)C[C@@H]2C)cc1	none (no result: T cruzi growth-1)
CCCC#Cc1ccc2c(c1)O[C@H](CN(C)S(=O)(=O)c1cccc(F)c1)[C@@H](C)CN([C@H](C)CO)S2(=O)=O	T cruzi growth-1 122.4 | T cruzi growth-2 101.4 | T cruzi growth-3 106.2 | NIH3T3 tox inactive | 3T3 cytotox 2 24.5
C[C@H]1CN([C@@H](C)CO)C(=O)c2cc(/C=C/c3ccccc3)cnc2O[C@@H]1CN(C)Cc1ccc2c(c1)OCO2	T cruzi growth-1 118.0 | T cruzi growth-2 108.2 | T cruzi growth-3 inactive | NIH3T3 tox inactive | 3T3 cytotox 2 102.5
C[C@H]1CN([C@@H](C)CO)C(=O)c2cccc(NC(=O)c3ccncc3)c2O[C@@H]1CN(C)Cc1ccncc1	none (no result: IDH1 mut inh)
CS(=O)(=O)N1CCN(c2ccccc2NC(=O)COc2ccc(Cl)cc2)CC1	none (no result: T cruzi growth-1, KDM4C inh, Pf Dd2 inh)
C[C@@H]1CN([C@H](C)CO)C(=O)c2c(c3ccccc3n2C)-c2ccccc2CO[C@@H]1CN(C)Cc1ccc(Oc2ccccc2)cc1	none (no result: T cruzi growth-1, IDH1 mut inh)
COC(=O)c1cc(OC)c(OC)cc1NC(=O)COc1cc(C)c(Br)cc1C	none (no result: T cruzi growth-1, KDM4C inh, Pf Dd2 inh)
O=C(Nc1cccc2ccccc12)C1CCCN1S(=O)(=O)c1ccccc1 (configuration not stated)	none (no result: T cruzi growth-1, KDM4C inh, Pf Dd2 inh)
CC(C)CC#Cc1ccc2c(c1)O[C@@H](CN(C)C(=O)C1CCCCC1)[C@@H](C)CN([C@H](C)CO)S2(=O)=O	T cruzi growth-1 114.5 (no result: IDH1 mut inh) | T cruzi growth-2 95.7 | T cruzi growth-3 116.1 | NIH3T3 tox inactive | 3T3 cytotox 2 104.7
CC(C)C#Cc1ccc([C@@H]2[C@@H](CO)N3CCCCN(C(=O)c4ccc5c(c4)OCO5)C[C@@H]23)cc1	none (no result: IDH1 mut inh)
C[C@@H]1CN([C@@H](C)CO)C(=O)c2cc(NC(=O)Cc3cn(C)c4ccccc34)ccc2O[C@H]1CN(C)Cc1ccc(C(F)(F)F)cc1	T cruzi growth-1 113 | T cruzi growth-2 105 | T cruzi growth-3 inactive | NIH3T3 tox inactive | 3T3 cytotox 2 inconclusive
C[C@@H]1CN([C@@H](C)CO)S(=O)(=O)c2ccc(C#Cc3ccccc3F)cc2O[C@H]1CN(C)C(=O)Cc1cccnc1	T cruzi growth-1 96.2 | T cruzi growth-2 104.2 | T cruzi growth-3 inactive | NIH3T3 tox inactive | 3T3 cytotox 2 72.7
O=C(c1ccccc1F)N1CC[C@H]2[C@H](CO)Nc3ccc(-c4ccc(F)cc4)cc3[C@H]21	T cruzi growth-1 99 (no result: IDH1 mut inh) | T cruzi growth-2 101 | T cruzi growth-3 99 | NIH3T3 tox inactive | 3T3 cytotox 2 95
C[C@H](CO)N1C[C@H](C)[C@@H](CN(C)C(=O)Nc2ccccc2)OCCCC[C@H](C)Oc2ccc(NC(=O)Nc3ccc(F)cc3)cc2C1=O	T cruzi growth-1 100 (no result: IDH1 mut inh) | T cruzi growth-2 inconclusive | T cruzi growth-3 inactive | NIH3T3 tox inactive | 3T3 cytotox 2 inactive
Cc1cc(C(=O)CSc2ncn[nH]2)c(C)n1-c1cc(Cl)ccc1Cl	none (no result: T cruzi growth-1, KDM4C inh, Pf Dd2 inh)
C[C@@H]1CN([C@H](C)CO)S(=O)(=O)c2ccc(C#Cc3ccc(F)cc3)cc2O[C@H]1CN(C)C(=O)NC1CCCCC1	none (no result: IDH1 mut inh)
C[C@@H]1CCCCO[C@@H](CN(C)C(=O)c2ccccc2)[C@H](C)CN([C@H](C)CO)C(=O)c2cc(NS(=O)(=O)c3ccc(Cl)cc3)ccc2O1	T cruzi growth-1 98 (no result: IDH1 mut inh) | T cruzi growth-2 111 | T cruzi growth-3 inactive | NIH3T3 tox inactive | 3T3 cytotox 2 inactive
O=C(C[C@@H]1CC[C@@H]2[C@H](COC[C@H](O)CN2Cc2cc(F)ccc2F)O1)N1CCc2ccccc2C1	T cruzi growth-1 100 (no result: IDH1 mut inh) | T cruzi growth-2 inactive | T cruzi growth-3 inactive | NIH3T3 tox inactive | 3T3 cytotox 2 inactive
COc1ccc(C#Cc2ccc3c(c2)O[C@H](CN(C)C(=O)NC2CCCCC2)[C@H](C)CN([C@H](C)CO)S3(=O)=O)cc1	T cruzi growth-1 inconclusive | T cruzi growth-2 inconclusive | T cruzi growth-3 113.1 | NIH3T3 tox inactive | 3T3 cytotox 2 inactive
CC(=O)N1CCCCN2[C@H](CO)[C@@H](c3ccc(-c4ccc(C)cc4)cc3)[C@@H]2C1	T cruzi growth-1 102 (no result: IDH1 mut inh) | T cruzi growth-2 inactive | T cruzi growth-3 inactive | NIH3T3 tox 41 | 3T3 cytotox 2 28
O=C(CCN1C(=O)c2ccccc2C1=O)Nc1ccc(Nc2ccccc2)cc1	none (no result: T cruzi growth-1, KDM4C inh, Pf Dd2 inh)
O=C(NCC[C@@H]1CC[C@H](NC(=O)c2ccncc2)[C@H](CO)O1)Nc1ccc(Cl)cc1	T cruzi growth-1 101.2 | T cruzi growth-2 96.8 | T cruzi growth-3 inactive | NIH3T3 tox inactive | 3T3 cytotox 2 inactive
C[C@@H]1CCCCO[C@@H](CN(C)Cc2ccc(Cl)c(Cl)c2)[C@@H](C)CN([C@H](C)CO)C(=O)c2cc(NC(=O)Nc3cccc4ccccc34)ccc2O1	T cruzi growth-1 119.7 | T cruzi growth-2 102.9 | T cruzi growth-3 inactive | NIH3T3 tox inactive | 3T3 cytotox 2 inactive
C/C=C/c1ccc([C@H]2[C@H](CO)N3CCCCN(S(=O)(=O)c4ccc(OC)cc4)C[C@@H]23)cc1	T cruzi growth-1 100.1 (no result: IDH1 mut inh) | T cruzi growth-2 107.6 | T cruzi growth-3 inactive | NIH3T3 tox inactive | 3T3 cytotox 2 102.0
C[C@@H]1CN([C@H](C)CO)C(=O)c2cc(/C=C/c3ccccc3)cnc2O[C@H]1CN(C)Cc1ccc2c(c1)OCO2	T cruzi growth-1 121.4 | T cruzi growth-2 100.2 | T cruzi growth-3 inconclusive | NIH3T3 tox 38.4 | 3T3 cytotox 2 104.3
COc1ccc(CN(C)C[C@H]2Oc3ccc(NS(=O)(=O)c4ccc(C)cc4)cc3CC(=O)N([C@H](C)CO)C[C@H]2C)cc1	T cruzi growth-1 114.7 | T cruzi growth-2 107.9 | T cruzi growth-3 inactive | NIH3T3 tox inactive | 3T3 cytotox 2 inconclusive

From PubChem
